{"data": "Published values collected from several papers", "target": "Phosphatidylinositol 5-phosphate 4-kinase type-2 beta (PIP4K2B, Homo sapiens, UniProt P78356)", "Residues used in one study (P78356 1-416)": "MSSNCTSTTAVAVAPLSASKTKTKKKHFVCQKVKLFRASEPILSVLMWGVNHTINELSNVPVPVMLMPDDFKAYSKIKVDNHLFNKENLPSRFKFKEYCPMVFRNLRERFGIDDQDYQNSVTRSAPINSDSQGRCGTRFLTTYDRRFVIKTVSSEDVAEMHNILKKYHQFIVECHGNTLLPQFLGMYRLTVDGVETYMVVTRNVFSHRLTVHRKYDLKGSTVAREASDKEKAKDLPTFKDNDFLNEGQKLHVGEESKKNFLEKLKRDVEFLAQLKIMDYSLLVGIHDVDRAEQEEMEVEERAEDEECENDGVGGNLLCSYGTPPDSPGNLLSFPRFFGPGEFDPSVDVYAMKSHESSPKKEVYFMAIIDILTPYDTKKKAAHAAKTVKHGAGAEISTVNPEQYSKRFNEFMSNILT", "note": "Lines come from different studies, so protocols differ."}
{"Compound": "CN(c1nccc(-c2cnn3ncccc23)n1)C1CC1", "effect on": "binding", "tested at": "1 µM", "remaining binding [%]": 65}
{"Compound": "O=C(c1ccc(Nc2ncc(Cl)c(-c3ccc(Cl)s3)n2)cc1)N1CCC(N2CCCC2)CC1", "effect on": "binding", "technique": "competition with immobilised ligand", "tested at": "1 µM", "remaining binding [%]": 1.9}
{"Compound": "N[C@H]1CCN(c2nccc(-c3cnn4ncccc34)n2)C1", "effect on": "binding", "tested at": "1 µM", "remaining binding [%]": 100}
{"Compound": "Cc1cnc(Nc2ccc(C(=O)N3CCC(N4CCCC4)CC3)cc2)nc1-c1cc2ccccc2s1", "effect on": "binding", "technique": "competition with immobilised ligand", "tested at": "1 µM", "remaining binding [%]": 8.8}
{"Compound": "COc1ncc2cc3ccccc3nc2c1C#N", "effect on": "cell-free assay", "technique": "competition with immobilised ligand", "tested at": "5 µM", "remaining binding [%]": 100}
{"Compound": "COc1ccc2c(c1)O[C@H](c1ccc(OC)c(OC)c1)C[C@@H]2NC(=O)C1(c2ccc3c(c2)OC(F)(F)O3)CC1", "effect on": "cell-free assay", "technique": "competition with immobilised ligand", "tested at": "1 µM", "remaining binding [%]": 80}
{"Compound": "F[C@@H]1CCN(c2nccc(-c3cnn4ncccc34)n2)C1", "effect on": "binding", "tested at": "1 µM", "remaining binding [%]": 79}
{"Compound": "Cc1nc(NC(=O)N2CCC[C@H]2C(N)=O)sc1-c1ccnc(C(C)(C)C(F)(F)F)c1", "effect on": "binding", "technique": "competition with immobilised ligand", "tested at": "10 µM", "remaining binding [%]": 100}
{"Compound": "Nc1ncc2c(n1)-c1c([nH]c3ccc(C#CC4CC4)cc13)CCCC2", "effect on": "binding", "technique": "competition with immobilised ligand", "tested at": "1 µM", "remaining binding [%]": 86}
{"Compound": "C[C@@H](c1cccc(C#N)c1)n1cc(Cl)cc(C(N)=O)c1=N", "effect on": "cell-free assay", "technique": "competition with immobilised ligand", "tested at": "1 µM", "remaining binding [%]": 73}
{"Compound": "O=C(Nc1c[nH]nc1C(=O)NC1CCNCC1)c1cc(F)cc(F)c1", "effect on": "binding", "technique": "competition with immobilised ligand", "tested at": "1 µM", "remaining binding [%]": 88}
{"Compound": "CN(CCCC(F)(F)F)c1nccc(-c2cnn3ncccc23)n1", "effect on": "binding", "tested at": "1 µM", "remaining binding [%]": 57}
{"Compound": "Cc1cc(C)c(-n2ccn3nc(-c4cccnc4)cc23)cc1NC(=O)c1cc(C#N)cc(S(F)(F)(F)(F)F)c1", "effect on": "cell-free assay", "technique": "competition with immobilised ligand", "tested at": "0.1 µM", "remaining binding [%]": 52.2}
{"Compound": "O=C(c1ccc(Nc2ncc(Cl)c(-c3cc4ccccc4s3)n2)cc1)N1CCC(N2CCCC2)CC1", "effect on": "binding", "technique": "competition with immobilised ligand", "tested at": "1 µM", "remaining binding [%]": 7.1}
{"Compound": "Cc1cnn2ncc(-c3ccnc(N(C)C)n3)c2c1", "effect on": "binding", "tested at": "1 µM", "remaining binding [%]": 47}
{"Compound": "Cc1c(NC(=O)c2cc(C(N)=O)nc3cc(F)ccc23)c(C(F)(F)F)nn1Cc1ccc(C#N)cc1", "effect on": "cell-free assay", "technique": "competition with immobilised ligand", "tested at": "1 µM", "remaining binding [%]": 88}
{"Compound": "COc1cnc(Nc2cccc(S(N)(=O)=O)c2)nc1N1CCN(c2ccccc2)C(=O)C1", "effect on": "binding", "technique": "competition with immobilised ligand", "tested at": "1 µM", "remaining binding [%]": 100}
{"Compound": "Cn1nc(C(F)(F)F)cc1-c1cnc(N2CCc3cc(S(=O)(=O)Nc4c(F)cc(Cl)cc4F)cc(N4CCCC4=O)c32)nc1", "effect on": "cell-free assay", "technique": "competition with immobilised ligand", "tested at": "1 µM", "remaining binding [%]": 100}
{"Compound": "CNC(=O)[C@@H]1CC[C@@H](n2c(-c3ccc4cnccc4c3)nc3ccc(C(=O)NCc4cccc(C(N)=O)c4)cc32)C1", "effect on": "binding", "technique": "competition with immobilised ligand", "tested at": "1 µM", "remaining binding [%]": 99}
{"Compound": "CN(C)c1ncc(F)c(-c2cnn3ncccc23)n1", "effect on": "binding", "tested at": "1 µM", "remaining binding [%]": 100}
{"Compound": "O=C(N[C@H]1CCCCC/C=C\\C2C[C@@]2(C(=O)O)NC(=O)[C@@H]2C[C@@H](Oc3ccncc3)CN2C1=O)OC1CCCC1 (some centres unmarked)", "effect on": "binding", "technique": "competition with immobilised ligand", "tested at": "1 µM", "remaining binding [%]": 100}
{"Compound": "C[C@@H]1CCN(c2nccc(-c3cnn4ncccc34)n2)C1", "effect on": "binding", "tested at": "1 µM", "remaining binding [%]": 100}
{"Compound": "CCOCCn1cc(C(=O)Nc2ccc(-n3nc(-c4cccnc4)cc3C(F)(F)F)cn2)ccc1=O", "effect on": "cell-free assay", "technique": "competition with immobilised ligand", "tested at": "1 µM", "remaining binding [%]": 68}
